Results of several laboratories.
Protocols differ between the studies behind these lines.
Target: Death-associated protein kinase 2 (DAPK2, Homo sapiens, UniProt Q9UIK4)

| SMILES | test | setting | remaining binding |
| --- | --- | --- | --- |
| COc1ncc2cc3ccccc3nc2c1C#N | cell-free assay, competition with immobilised ligand | 5 µM | 97% |
| O=C(NCCCN1CCOCC1)c1ccc(Nc2nccc(-c3cc4ccccc4s3)n2)cc1 | binding, competition with immobilised ligand | 1 µM | 18% |
| FC(F)(F)Oc1cccc(-c2cnc3ccc(-c4ccncc4)nn23)c1 | cell-free assay, competition with immobilised ligand | 5 µM | 66% |
| CN(c1nccc(-c2cnn3ncccc23)n1)C1CC1 | binding | 1 µM | 76% |
| N#CC1(c2ccccn2)CCN(Cc2cc(C(=O)N3CCCC3)c(=O)n3ccccc23)CC1 | cell-free assay, competition with immobilised ligand | 1 µM | 94% |
| c1cncc(-c2cccc(Nc3nccc(NC4CCCCC4)n3)c2)c1 | binding, competition with immobilised ligand | 10 µM | 84% |
| Cc1cnn2ncc(-c3ccnc(N(C)C)n3)c2c1 | binding | 1 µM | 87% |
| CN(c1ccnc(CNc2nc(Nc3ccc4c(c3)CC(=O)N4)ncc2C(F)(F)F)n1)S(C)(=O)=O | cell-free assay, competition with immobilised ligand | 1 µM | 58% |
| C[C@@H]1CCN(c2nccc(-c3cnn4ncccc34)n2)C1 | binding | 1 µM | 85% |
| Nc1c(C(=O)NCc2ccc(C(=O)NCCCC3CCCCC3)cc2)cnn1-c1ccccc1 | cell-free assay, competition with immobilised ligand | 0.1 µM | 100% |
| N[C@@H]1CCN(c2nccc(-c3cnn4ncccc34)n2)C1 | binding | 1 µM | 100% |
| O=C(Nc1c[nH]nc1C(=O)NC1CCNCC1)c1cc(F)cc(F)c1 | binding, competition with immobilised ligand | 1 µM | 100% |
| O=C(c1ccc(Nc2ncc(Cl)c(-c3cc4ccccc4s3)n2)cc1)N1CCC(N2CCCC2)CC1 | binding, competition with immobilised ligand | 1 µM | 20% |
| Cn1nc(C(F)(F)F)cc1-c1cnc(N2CCc3cc(S(=O)(=O)Nc4c(F)cc(Cl)cc4F)cc(N4CCCC4=O)c32)nc1 | cell-free assay, competition with immobilised ligand | 1 µM | 94% |
| C[C@@H](c1ccc(-n2cnc3c(N)ncnc32)cc1)N1CCc2nn(C)c(Cc3ccccc3)c2C1=O | binding, competition with immobilised ligand | 0.1 µM | 100% |
| Cc1cc(-n2nc(Cc3cc(F)cc(C(F)(F)F)c3)nc2C)ccc1C(N)=O | cell-free assay, competition with immobilised ligand | 1 µM | 95% |
| COc1cnc(Nc2cccc(S(N)(=O)=O)c2)nc1N1CCN(c2ccccc2)C(=O)C1 | binding, competition with immobilised ligand | 1 µM | 100% |
| Cc1c(NC(=O)c2cc(C(N)=O)nc3cc(F)ccc23)c(C(F)(F)F)nn1Cc1ccc(C#N)cc1 | cell-free assay, competition with immobilised ligand | 1 µM | 99% |
| c1cnn2ncc(-c3ccnc(N4CCC45COC5)n3)c2c1 | binding | 1 µM | 70% |
| Cc1noc([C@H]2C[C@@H](c3ccc(C(F)(F)F)cc3)CN(C(=O)N3CCS(=O)(=O)C3)C2)n1 | cell-free assay, competition with immobilised ligand | 1 µM | 100% |
| Cc1cnc(Nc2ccc(C(=O)N3CCC(N4CCCC4)CC3)cc2)nc1-c1cc2ccccc2s1 | binding, competition with immobilised ligand | 1 µM | 8.9% |
| CN(CCCC(F)(F)F)c1nccc(-c2cnn3ncccc23)n1 | binding | 1 µM | 97% |
